One data set has as its system HCT-116. As to the kind of experiment: Cytotoxicity against human HCT116 assessed as decrease in cell count after 120 hrs. The conditions noted are these: HCT-116, 120 h. The class given is functional, cell-based.
The nature of data set [1]: Cytotoxicity against human HN12 assessed as decrease in cell count after 120 hrs. The class given is functional. The conditions noted are these: HN12, 120 h.
The test system of data set [2] is Mus musculus. As to the kind of experiment: Toxicity in mouse assessed as increase in haematocrit at 5 ug/kg, ip qd for 4 days after 72 hrs of last postdose. The class given is organism-based. The conditions noted are these: in vivo, 0.005 mg/kg. The gist of the method:
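Mice (n = 5/group) received a daily intraperitoneal injection at 5 µg/kg body weight for 4 days, with isopropanol as vehicle. Blood was drawn before dosing and at 24, 48, 72 and 96 h, and haematocrit was recorded from these samples.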

Data set [3] relates to Mus musculus. Kind of data set: Toxicity in mouse assessed as mortality at 5 ug/kg, ip qd for 4 days. Format: organism-based. As to conditions: in vivo, 0.005 mg/kg, 96 h. The procedure, abridged:
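Mice, groups of 5, given daily intraperitoneal injection at 5 µg/kg body weight for 4 days, isopropanol vehicle group alongside. Blood collected before dosing and at 24, 48, 72 and 96 h for plasma calcium (arsenazo III absorbance). Health condition recorded daily; deaths noted. Experiment repeated two times.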

Data set [4] has as its system Mus musculus. Kind of data set: Toxicity in mouse assessed as increase in plasma calcium level at 5 ug/kg, ip qd for 4 days measured after 24 to 96 hrs postdose. The class given is organism-based. The conditions noted are these: in vivo, 0.005 mg/kg. The gist of the method: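 Mice (n = 5/group) were dosed ip daily at 5 µg/kg body weight for 4 days, with isopropanol as vehicle. Plasma calcium was read by arsenazo III metallochromic absorbance before injection (0 h, basal) and at 24, 48, 72 and 96 h. Data are means ± SD of five animals, and the experiment was run twice.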

Data set [5] can be described thus: Cmax in mouse at 5 ug/kg. The class given is ADME, organism-based. The arrangement: dose 5 ug/kg. The conditions noted are these: in vivo, 0.005 mg/kg.
A short description of data set [6]: AUC (0 to 24 hrs) in mouse at 5 ug/kg. Format: ADME, organism-based. The arrangement: dose 5 ug/kg, time < 24 hr. As to conditions: plasma, 0.005 mg/kg.

`C=C1/C(=C\C=C2/CCC[C@]3(C)[C@@H]([C@H](C)/C=C\[C@H](C)C(O)(CC)CC)CC[C@@H]23)C[C@@H](O)C[C@@H]1O`: the concentration for half-maximal inhibition (IC50) worked out at 0.76 nM in the data set with HCT-116 and 5.05 nM in data set [1]. The Activity result with Mus musculus [2], with Mus musculus [3] and in the data set with Mus musculus [4] was “Toxic” in each case.

The compound `C=C1/C(=C\C=C2/CCC[C@]3(C)[C@@H]([C@H](C)CCCC(C)(C)O)CC[C@@H]23)C[C@@H](O)C[C@@H]1O` [CALCITRIOL] returned a Cmax in data set [5] of over 10 ng/mL. Moreover, the AUC(0-t) at 24 h in data set [6] was over 40 ng·h/mL. For the same compound, the Activity entry in the data set on Mus musculus [2], with Mus musculus [3] and with Mus musculus [4] was “Toxic” each time.

By IC50 is commonly meant the concentration needed to halve the response being measured. What is called Cmax is the peak of the concentration-time curve. In general, AUC(0-t) refers to exposure summed from dosing to a finite time, without extrapolation to infinity. Higher therefore signals more exposure.

(Values after ChEMBL document CHEMBL2146387, “Synthesis and biological evaluation of a new vitamin D2 analogue” (Bioorg Med Chem Lett, 2012).)
